From paper PMC4415995 (Advances in Therapy, 2015)
Marks after values point to notes of the source that are not given here.

Tests used:
[1] = test system: Japanese patients with T2DM; assay: Urine volume, water intake and body weight, 7-day once-daily dosing; type: in vivo, human
[2] = test system: Japanese patients with T2DM; assay: Clinical laboratory tests and vital signs, 7-day once-daily dosing; type: in vivo, human
Outline: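 Randomized, single-blind, placebo-controlled, parallel-group study in Japanese T2DM outpatients (HbA1c 6.9–10.5%, FPG ≥126 mg/dL, stable diet 4 weeks, age 20–74 y). Test compound 0.5, 1, 2.5 or 5 mg or placebo was given orally once daily for 7 days before breakfast. Safety set was all dosed patients. AEs were coded in MedDRA 12.1 and graded mild/moderate/severe, with drug relation judged by the investigator. Labs, vital signs, body weight and ECG were also recorded.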

For `CCOc1ccc(Cc2cc([C@@H]3S[C@H](CO)[C@@H](O)[C@H](O)[C@H]3O)c(OC)cc2C)cc1` [Luseogliflozin, (1S)-1,5-anhydro-1-[5-(4-ethoxybenzyl)-2-methoxy-4-methylphenyl]-1-thio-D-glucitol], which “Body weight (24 h after dose)” value ([1]; 0.5 mg OD, Day 1) is on record?
The value was 67.49 ± 14.32 kg.

What about the “Body weight (24 h after dose) LS mean difference vs placebo (95% CI)” value ([1]; 0.5 mg OD, Day 1) of the same molecule?
The value was −0.19 (−0.58, 0.20) kg.

What about the Urine volume ([1]; 0.5 mg OD, Day 1) of the same molecule?
Its Urine volume is 3148.1 ± 718.5 mL/day.

And the “Urine volume LS mean difference vs placebo (95% CI)” value ([1]; 0.5 mg OD, Day 1)?
The value was 456.1 (−212.4, 1124.7) mL/day.

What about the Water intake ([1]; 0.5 mg OD, Day 1) of the same molecule?
Its Water intake is 2694.4 ± 936.4 mL/day.

What about the “Water intake LS mean difference vs placebo (95% CI)” value ([1]; 0.5 mg OD, Day 1) of the same molecule?
The value was 131.8 (−455.8, 719.3) mL/day.

What about the “Body weight (24 h after dose)” value ([1]; 0.5 mg OD, Day 7) of the same molecule?
Its value is 66.76 ± 14.29 kg.

And the “Body weight (24 h after dose) LS mean difference vs placebo (95% CI)” value ([1]; 0.5 mg OD, Day 7)?
Its value is −0.45 (−1.14, 0.24) kg.

And the Urine volume ([1]; 0.5 mg OD, Day 7)?
The Urine volume was 3053.3 ± 1067.7 mL/day.

What about the “Urine volume LS mean difference vs placebo (95% CI)” value ([1]; 0.5 mg OD, Day 7) of the same molecule?
Its value is 303.5 (−208.4, 815.3) mL/day.

And the Water intake ([1]; 0.5 mg OD, Day 7)?
Its Water intake is 2686.4 ± 929.1 mL/day.

What about the “Water intake LS mean difference vs placebo (95% CI)” value ([1]; 0.5 mg OD, Day 7) of the same molecule?
Its value is 175.8 (−407.1, 758.7) mL/day.

What about the “Body weight (24 h after dose)” value ([1]; 1 mg OD, Day 1) of the same molecule?
The value was 71.71 ± 18.26 kg.

And the “Body weight (24 h after dose) LS mean difference vs placebo (95% CI)” value ([1]; 1 mg OD, Day 1)?
Its value is −0.31 (−0.68, 0.07) kg.

And the Urine volume ([1]; 1 mg OD, Day 1)?
Its Urine volume is 3284.5 ± 653.4 mL/day.

What about the “Urine volume LS mean difference vs placebo (95% CI)” value ([1]; 1 mg OD, Day 1) of the same molecule?
The value was 723.8 (76.7, 1370.9)* mL/day.

What about the Water intake ([1]; 1 mg OD, Day 1) of the same molecule?
Its Water intake is 3023.8 ± 883.4 mL/day.

What about the “Water intake LS mean difference vs placebo (95% CI)” value ([1]; 1 mg OD, Day 1) of the same molecule?
The value was 513.6 (−54.5, 1081.7) mL/day.

And the “Body weight (24 h after dose)” value ([1]; 1 mg OD, Day 7)?
Its value is 71.01 ± 18.10 kg.

And the “Body weight (24 h after dose) LS mean difference vs placebo (95% CI)” value ([1]; 1 mg OD, Day 7)?
Its value is −0.51 (−1.17, 0.14) kg.

And the Urine volume ([1]; 1 mg OD, Day 7)?
The Urine volume was 2421.0 ± 795.6 mL/day.

And the “Urine volume LS mean difference vs placebo (95% CI)” value ([1]; 1 mg OD, Day 7)?
The value was −174.9 (−670.3, 320.5) mL/day.

What about the Water intake ([1]; 1 mg OD, Day 7) of the same molecule?
The Water intake was 2400.4 ± 583.5 mL/day.

What about the “Water intake LS mean difference vs placebo (95% CI)” value ([1]; 1 mg OD, Day 7) of the same molecule?
Its value is −64.4 (−628, 499.2) mL/day.

What about the “Body weight (24 h after dose)” value ([1]; 2.5 mg OD, Day 1) of the same molecule?
The value was 67.43 ± 7.73 kg.

What about the “Body weight (24 h after dose) LS mean difference vs placebo (95% CI)” value ([1]; 2.5 mg OD, Day 1) of the same molecule?
Its value is −0.53 (−0.91, −0.15)* kg.

What about the Urine volume ([1]; 2.5 mg OD, Day 1) of the same molecule?
The Urine volume was 3511.4 ± 522.9 mL/day.

And the “Urine volume LS mean difference vs placebo (95% CI)” value ([1]; 2.5 mg OD, Day 1)?
The value was 643.8 (−3.8, 1291.3) mL/day.

What about the Water intake ([1]; 2.5 mg OD, Day 1) of the same molecule?
Its Water intake is 2964.0 ± 940.1 mL/day.

What about the “Water intake LS mean difference vs placebo (95% CI)” value ([1]; 2.5 mg OD, Day 1) of the same molecule?
Its value is −161.3 (−733.9, 411.4) mL/day.

And the “Body weight (24 h after dose)” value ([1]; 2.5 mg OD, Day 7)?
Its value is 66.70 ± 7.84 kg.

And the “Body weight (24 h after dose) LS mean difference vs placebo (95% CI)” value ([1]; 2.5 mg OD, Day 7)?
The value was −0.79 (−1.46, −0.12)* kg.

And the Urine volume ([1]; 2.5 mg OD, Day 7)?
Its Urine volume is 3048.5 ± 868.2 mL/day.

What about the “Urine volume LS mean difference vs placebo (95% CI)” value ([1]; 2.5 mg OD, Day 7) of the same molecule?
Its value is 92.9 (−402.9, 588.6) mL/day.

And the Water intake ([1]; 2.5 mg OD, Day 7)?
Its Water intake is 3049.1 ± 856.6 mL/day.

And the “Water intake LS mean difference vs placebo (95% CI)” value ([1]; 2.5 mg OD, Day 7)?
Its value is 46.5 (−521.6, 614.6) mL/day.

What about the “Body weight (24 h after dose)” value ([1]; 5 mg OD, Day 1) of the same molecule?
Its value is 70.96 ± 9.34 kg.

And the “Body weight (24 h after dose) LS mean difference vs placebo (95% CI)” value ([1]; 5 mg OD, Day 1)?
Its value is −0.74 (−1.11, −0.36)* kg.

And the Urine volume ([1]; 5 mg OD, Day 1)?
The Urine volume was 3939.8 ± 1386.0 mL/day.

What about the “Urine volume LS mean difference vs placebo (95% CI)” value ([1]; 5 mg OD, Day 1) of the same molecule?
The value was 888.4 (235, 1541.8)* mL/day.

And the Water intake ([1]; 5 mg OD, Day 1)?
Its Water intake is 3256.8 ± 1581.7 mL/day.

And the “Water intake LS mean difference vs placebo (95% CI)” value ([1]; 5 mg OD, Day 1)?
Its value is 17.3 (−558.5, 593.1) mL/day.

What about the “Body weight (24 h after dose)” value ([1]; 5 mg OD, Day 7) of the same molecule?
Its value is 70.24 ± 9.09 kg.

What about the “Body weight (24 h after dose) LS mean difference vs placebo (95% CI)” value ([1]; 5 mg OD, Day 7) of the same molecule?
The value was −0.97 (−1.62, −0.31)* kg.

And the Urine volume ([1]; 5 mg OD, Day 7)?
Its Urine volume is 3471.4 ± 1204.5 mL/day.

What about the “Urine volume LS mean difference vs placebo (95% CI)” value ([1]; 5 mg OD, Day 7) of the same molecule?
The value was 300.4 (−199.9, 800.6) mL/day.

What about the Water intake ([1]; 5 mg OD, Day 7) of the same molecule?
Its Water intake is 3141.0 ± 1387.3 mL/day.

And the “Water intake LS mean difference vs placebo (95% CI)” value ([1]; 5 mg OD, Day 7)?
The value was 38.5 (−532.7, 609.8) mL/day.

And the “Cystatin C, change from baseline” value ([2]; 0.5 mg OD, Day 1)?
Its value is -0.040 ± 0.018 mg/L.

What about the “DBP, change from baseline” value ([2]; 0.5 mg OD, Day 1) of the same molecule?
Its value is 3.0 ± 5.2 mmHg.

And the “Hematocrit, change from baseline” value ([2]; 0.5 mg OD, Day 1)?
Its value is −1.14 ± 0.73%.

And the “SBP, change from baseline” value ([2]; 0.5 mg OD, Day 1)?
The value was −1.7 ± 6.0 mmHg.

And the “Serum calcium, change from baseline” value ([2]; 0.5 mg OD, Day 1)?
The value was -0.19 ± 0.12 mg/dL.

And the “Serum phosphorus, change from baseline” value ([2]; 0.5 mg OD, Day 1)?
Its value is 0.30 ± 0.40 mg/dL.

And the “Urinary NAG, change from baseline” value ([2]; 0.5 mg OD, Day 1)?
Its value is −0.31 ± 0.67 U/L.

And the “Urinary calcium, change from baseline” value ([2]; 0.5 mg OD, Day 1)?
The value was 0.01 ± 0.04 g/day.

What about the “Urinary phosphorus, change from baseline” value ([2]; 0.5 mg OD, Day 1) of the same molecule?
The value was -0.13 ± 0.10 g/day.

And the “Urinary type IV collagen, change from baseline” value ([2]; 0.5 mg OD, Day 1)?
The value was −0.40 ± 1.08 μg/g creatinine.

And the “Urinary uric acid, change from baseline” value ([2]; 0.5 mg OD, Day 1)?
The value was 0.04 ± 0.05 g/day.

What about the “Urinary β2-microglobulin, change from baseline” value ([2]; 0.5 mg OD, Day 1) of the same molecule?
The value was -12.4 ± 25.2 µg/L.

And the “Cystatin C, change from baseline” value ([2]; 0.5 mg OD, Day 7)?
The value was -0.067 ± 0.029 mg/L.

What about the “DBP, change from baseline” value ([2]; 0.5 mg OD, Day 7) of the same molecule?
Its value is 3.1 ± 3.8 mmHg.

And the “Hematocrit, change from baseline” value ([2]; 0.5 mg OD, Day 7)?
The value was −2.20 ± 0.95%.

And the “SBP, change from baseline” value ([2]; 0.5 mg OD, Day 7)?
Its value is −5.9 ± 3.8 mmHg.

And the “Serum calcium, change from baseline” value ([2]; 0.5 mg OD, Day 7)?
The value was -0.24 ± 0.05 mg/dL.

What about the “Serum phosphorus, change from baseline” value ([2]; 0.5 mg OD, Day 7) of the same molecule?
Its value is 0.16 ± 0.40 mg/dL.

What about the “Urinary NAG, change from baseline” value ([2]; 0.5 mg OD, Day 7) of the same molecule?
Its value is −0.06 ± 0.80 U/L.

What about the “Urinary calcium, change from baseline” value ([2]; 0.5 mg OD, Day 7) of the same molecule?
The value was 0.01 ± 0.04 g/day.

And the “Urinary phosphorus, change from baseline” value ([2]; 0.5 mg OD, Day 7)?
Its value is -0.04 ± 0.13 g/day.

What about the “Urinary type IV collagen, change from baseline” value ([2]; 0.5 mg OD, Day 7) of the same molecule?
The value was −0.21 ± 1.25 μg/g creatinine.

What about the “Urinary uric acid, change from baseline” value ([2]; 0.5 mg OD, Day 7) of the same molecule?
The value was -0.01 ± 0.07 g/day.

What about the “Urinary β2-microglobulin, change from baseline” value ([2]; 0.5 mg OD, Day 7) of the same molecule?
The value was -7.4 ± 27.1 µg/L.

And the “Cystatin C, change from baseline” value ([2]; 1 mg OD, Day 1)?
The value was 0.005 ± 0.077 mg/L.

And the “DBP, change from baseline” value ([2]; 1 mg OD, Day 1)?
Its value is 0.4 ± 4.9 mmHg.
